Assay type in all cases: functional
Assay [1] relates to Escherichia coli. Description: Inhibition of cell free transcription/translation by Escherichia coli s30 bacterial extract. Summed up: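 Coupled transcription/translation in E. coli S30 extract with pBest Luc plasmid (0.125 μg/μL stock), S30 premix and complete amino acid mix (1 mM each, 10× stock). 35 min at 37 °C, then luciferase read by luminescence. IC50 = concentration reducing luciferase activity to 50% of control; compounds HPLC-purified before IC50 determination.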

In assay [2] the test system is Escherichia coli. Description: In vitro minimum inhibition concentration against Escherichia coli Ram195, pump mutant. In short, it runs like this:
(§1)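 Broth microdilution in duplicate. Overnight culture added to compound in 2.5% DMSO in water; final inoculum about 10²–10³ CFU/well. Growth relative to no-compound control read as A595 after 20–24 h at 37 °C. MIC reported as a range: complete inhibition at the upper concentration, viable cells at the lower. Top concentration 100 μM.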

The subject of assay [3] is Escherichia coli. Description: In vitro minimum inhibition concentration against Escherichia coli K-12, wild type. In short, it runs like this: as §1
For assay [4], the system named is Escherichia coli. Kind of assay: In vitro minimum inhibition concentration against Escherichia coli D21f2, LPS mutant; Range is from 25-50. In short, it runs like this:
as §1

Assay [5] deals with Escherichia coli. Description: In vitro minimum inhibition concentration against Escherichia coli KZM120, pump mutant. Summed up:
as §1

The nature of assay [6]: In vitro inhibition of translation in luciferase SP6 control plasmid. Summed up:
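Luciferase mRNA transcribed from SP6 plasmid with SP6 RNA polymerase, then translated in E. coli S30 extract for linear templates with S30 premix and complete amino acid mix (1 mM each, 10× stock). 90 min at 37 °C; functional luciferase detected by luminescence. IC50 = concentration reducing luciferase activity to 50% of control.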

Assay [7] concerns Escherichia coli. Description: In vitro minimum inhibition concentration against Escherichia coli D21f2, LPS mutant; Range is from 12-25. In short, it runs like this: as §1
The test system of assay [8] is Escherichia coli. Kind of assay: In vitro minimum inhibition concentration against Escherichia coli D21f2, LPS mutant; Range is from 25-50. In short, it runs like this:
as §1

The subject of assay [9] is Escherichia coli. Kind of assay: In vitro minimum inhibition concentration against Escherichia coli Ram195, pump mutant; Range is from 50-100. Summed up: as §1
The test system of assay [10] is Escherichia coli. Kind of assay: In vitro minimum inhibition concentration against Escherichia coli K-12, wild type; Range is from 50-100. In short, it runs like this: as §1
The subject of assay [11] is Escherichia coli. Kind of assay: In vitro minimum inhibition concentration against Escherichia coli KZM120, pump mutant; Range is from 50-100. Summed up: as §1

This note sets out measurements from ChEMBL document CHEMBL1135529, “New inhibitors of bacterial protein synthesis from a combinatorial library of macrocycles” (J Med Chem, 2002).

As a reminder, the IC50 is the concentration that gives 50% inhibition. A high value points to weaker potency in that assay. Broadly, the MIC is the smallest concentration in the dilution series that meets the test's criterion for growth inhibition.

Values after ≈ are worked out from the molar mass of the structure shown.

For `NC(N)=NCCC[C@H]1COc2ccc(NC(=O)CNC(=O)c3ccc4nc(O)c(O)nc4c3)cc2C(=O)NC[C@@H](N)C(=O)N[C@@H](Cc2ccc(N)cc2)C(=O)N1`, it took 50 µM to reach half-maximal inhibition in assay [1] (IC50).
On to `NC(N)=NCCC[C@H]1COc2ccc(NC(=O)c3ccc4nc(O)c(O)nc4c3)cc2C(=O)NC[C@@H](N)C(=O)N[C@@H](Cc2ccc(O)cc2)C(=O)N1`, for which the MIC in [2] was greater than 100 µM; in assay [3], greater than 100 µM; in [4], 50 µM (≈ 35.7 µg/mL); in [5] it was greater than 100 µM. In addition, the concentration for half-maximal inhibition (IC50) came to 50 µM in [6] and 25 µM in [1].
Consider `NC(N)=NCCC[C@@H]1COc2ccc(NC(=O)c3ccc4nc(O)c(O)nc4c3)cc2C(=O)NC[C@H](N)C(=O)N[C@H](Cc2ccc(N)cc2)C(=O)N1`, for which the MIC in assay [2] is greater than 100 µM; in [3], greater than 100 µM; in assay [5], greater than 100 µM; in assay [7] it was 25 µM (≈ 17.8 µg/mL). Moreover, the IC50 in assay [6] was 25 µM; in [1] it was 17 µM.
As for `NC(N)=NCCC[C@H]1COc2ccc(NC(=O)c3ccc4nc(O)c(O)nc4c3)cc2C(=O)NC[C@@H](N)C(=O)N[C@@H](Cc2ccc(N)cc2)C(=O)N1`, the MIC was greater than 100 µM in [2], greater than 100 µM in [3], 50 µM (≈ 35.7 µg/mL) in assay [8] and greater than 100 µM in assay [5]. Moreover, the figures for the half-maximal inhibitory concentration (IC50) in assay [6] and in assay [1] were 13 µM and 16 µM, respectively.
Consider `NC(N)=NCCC[C@H]1COc2ccc(NC(=O)CCNC(=O)c3ccc4nc(O)c(O)nc4c3)cc2C(=O)NC[C@@H](N)C(=O)N[C@@H](Cc2ccc(N)cc2)C(=O)N1`, for which the midpoint of inhibition in assay [1], the IC50, lay at 3 µM.
Turning to `NC(N)=NCCC[C@@H]1COc2ccc(NC(=O)c3ccc4nc(O)c(O)nc4c3)cc2C(=O)NC[C@H](N)C(=O)N[C@H](Cc2ccccc2)C(=O)N1`, the minimum inhibitory concentration (MIC) was 50 µM (≈ 34.9 µg/mL) in assay [4], 100 µM (≈ 69.9 µg/mL) in assay [9], 100 µM (≈ 69.9 µg/mL) in assay [10] and 100 µM (≈ 69.9 µg/mL) in assay [11]. The molecule further showed an IC50 in assay [1] of 12 µM.
As for `Cc1nc2ccc(C(=O)Nc3ccc4c(c3)C(=O)NC[C@@H](N)C(=O)N[C@@H](Cc3ccc(N)cc3)C(=O)N[C@@H](CCCN=C(N)N)CO4)cc2nc1C`, the IC50 in [1] was greater than 100 µM.
`NC(N)=NCCC[C@H]1COc2ccc(NC(=O)c3ccc4nc(O)c(O)nc4c3)cc2C(=O)NC[C@@H](N)C(=O)N[C@@H](Cc2cccnc2)C(=O)N1`: the IC50 in [1] amounted to 50 µM.
On the same count and under the same terms, as for `Cn1c(=O)c(=O)n(C)c2cc(C(=O)Nc3ccc4c(c3)C(=O)NC[C@@H](N)C(=O)N[C@@H](Cc3ccc(N)cc3)C(=O)N[C@@H](CCCN=C(N)N)CO4)ccc21`, the figure is greater than 100 µM; as for `NC(N)=NCCC[C@H]1COc2ccc(NS(=O)(=O)c3ccc4nc(O)c(O)nc4c3)cc2C(=O)NC[C@@H](N)C(=O)N[C@@H](Cc2ccc(N)cc2)C(=O)N1`, 62 µM.
In [1], `NC(N)=NCCC[C@H]1COc2ccc(NC(=O)c3cc4nc(O)c(O)nc4cc3[N+](=O)[O-])cc2C(=O)NC[C@@H](N)C(=O)N[C@@H](Cc2ccc(N)cc2)C(=O)N1` registered a half-inhibitory concentration (IC50) greater than 100 µM.
As to `NC(N)=NCCC[C@H]1COc2ccc(NC(=O)c3ccc4ccccc4n3)cc2C(=O)NC[C@@H](N)C(=O)N[C@@H](Cc2ccc(N)cc2)C(=O)N1`, the half-inhibitory concentration (IC50) in assay [1] was greater than 100 µM.
Turning to `CN(CC(=O)Nc1ccc2c(c1)C(=O)NC[C@@H](N)C(=O)N[C@@H](Cc1ccc(N)cc1)C(=O)N[C@@H](CCCN=C(N)N)CO2)C(=O)c1ccc2nc(O)c(O)nc2c1`, the IC50 in assay [1] is greater than 100 µM.
For the molecule `NC(N)=NCCC[C@@H]1COc2ccc(NC(=O)c3ccc4nc(O)c(O)nc4c3)cc2C(=O)NC[C@H](N)C(=O)N[C@H](Cc2ccc(O)cc2)C(=O)N1`, the minimal inhibitory concentration (MIC) was greater than 100 µM in assay [2], greater than 100 µM in assay [3], greater than 100 µM in assay [5] and 25 µM (≈ 17.9 µg/mL) in [7]. In addition, the concentration for half-maximal inhibition (IC50) in assay [6] was found to be 35 µM; in assay [1] it was 15 µM.
As to `NC(N)=NCCC[C@@H]1COc2ccc(NC(=O)c3ccc4nc(O)c(O)nc4c3)cc2C(=O)NC[C@@H](N)C(=O)N[C@H](Cc2cccnc2)C(=O)N1`, in assay [1], the IC50 was determined as 20 µM.
For `NCCCC[C@H]1COc2ccc(NC(=O)c3ccc4nc(O)c(O)nc4c3)cc2C(=O)NC[C@@H](N)C(=O)N[C@@H](Cc2ccccc2)C(=O)N1`, the minimal inhibitory concentration (MIC) is greater than 100 µM in assay [2], greater than 100 µM in assay [3], greater than 100 µM in assay [5] and 25 µM (≈ 16.8 µg/mL) in assay [7]. Also, the results for the IC50 in assay [6] and in assay [1] were 50 µM and 40 µM, respectively.
Take `NC(N)=NCCC[C@H]1COc2ccc(NC(=O)CCCCCNC(=O)c3ccc4nc(O)c(O)nc4c3)cc2C(=O)NC[C@@H](N)C(=O)N[C@@H](Cc2ccc(N)cc2)C(=O)N1`: 33 µM corresponded to half-maximal inhibition in assay [1] (IC50).
On the same count and under the same terms, as for `NC(N)=NCCC[C@H]1COc2ccc(NC(=O)CCCNC(=O)c3ccc4nc(O)c(O)nc4c3)cc2C(=O)NC[C@@H](N)C(=O)N[C@@H](Cc2ccc(N)cc2)C(=O)N1`, the figure is 75 µM.
Same read-out and setting: as for `Cc1cc2nc(O)c(O)nc2cc1S(=O)(=O)Nc1ccc2c(c1)C(=O)NC[C@@H](N)C(=O)N[C@@H](Cc1ccc(N)cc1)C(=O)N[C@@H](CCCN=C(N)N)CO2`, the figure is 2 µM; as for `NC(N)=NCCC[C@H]1COc2ccc(NC(=O)c3ccc4cccnc4c3)cc2C(=O)NC[C@@H](N)C(=O)N[C@@H](Cc2ccc(N)cc2)C(=O)N1`, greater than 100 µM; as for `NC(N)=NCCC[C@H]1COc2ccc(NC(=O)c3ccc4ccccc4c3)cc2C(=O)NC[C@@H](N)C(=O)N[C@@H](Cc2ccc(N)cc2)C(=O)N1`, greater than 100 µM.
Regarding `NC[C@H]1O[C@H](O[C@H]2[C@H](O)[C@@H](O[C@H]3O[C@H](CO)[C@@H](O)[C@H](N)[C@H]3O)[C@H](N)C[C@@H]2N)[C@H](O)[C@@H](O)[C@@H]1O` [KANAMYCIN], the figures for the IC50 in [6] and in assay [1] were 0.08 µM and 0.04 µM, respectively.
